Laboratory results published in publication PMC4109633 (Drug Design, Development and Therapy, 2014).
Marks after values point to notes of the source that are not given here.

Legend:
[1] = tested on: Salmonella typhimurium TA1535; test: Cytotoxicity in liquid medium; assay type: cell-based; conditions: mean ± SEM
Summary of the method: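 TA1535 was grown in broth microdilution with test compound at 25, 50 or 100 µM. Viability was expressed as % of untreated control (mean ± SEM), triplicate.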

[2] = tested on: Salmonella typhimurium TA1535; test: Ames Salmonella/microsomal mutagenicity assay; assay type: cell-based; conditions: presence of S9 mix, spontaneous 67.0±6.1
[3] = tested on: Salmonella typhimurium TA1535; test: Antimutagenicity assay against sodium azide; assay type: cell-based; conditions: for NaN3 mutagenicity (revertant colonies/plate; mean ± SEM): NaN3 2 μg/plate, spontaneous 29.3±5.3; for Mutant frequency (sodium azide): mutant colonies/viable colonies; for Antimutagenic potential against NaN3: only at 20 μM
Summary of the method: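 TA1535 was exposed to test compound at 10 or 20 µM with NaN₃ (2 µg/plate) in two schemes. In pre-exposure, compound and bacteria were shaken 30 min at 37°C before mutagen was added. In co-exposure, bacteria, mutagen and compound were incubated together 30 min at 37°C. Cells were then plated on minimal glucose agar, and revertants counted at 48 h, in triplicate. Mutant frequency = mutant colonies/viable colonies.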

[4] = tested on: Salmonella typhimurium TA1535; test: Antimutagenicity assay against benzo[a]pyrene with S9 mix; assay type: cell-based; conditions: for B[a]P mutagenicity (revertant colonies/plate; mean ± SEM): B[a]P 20 μM + S9 mix, spontaneous 105.0±13.1; for Mutant frequency (benzo[a]pyrene): mutant colonies/viable colonies
G-quadruplex DNA = conditions: cited from earlier work

| Structure (SMILES) | Viability at fluoroarylbichalcophene concentrations (% of control) ([1]; 25 μM) | Viability at fluoroarylbichalcophene concentrations (% of control) ([1]; 50 μM) | Viability at fluoroarylbichalcophene concentrations (% of control) ([1]; 100 μM) | Fluoroarylbichalcophene mutagenicity (revertant colonies/plate; mean ± SEM) ([2]; 10 μM) [revertant colonies/plate] | Fluoroarylbichalcophene mutagenicity (revertant colonies/plate; mean ± SEM) ([2]; 20 μM) [revertant colonies/plate] | NaN3 mutagenicity (revertant colonies/plate; mean ± SEM) ([3]; co-exposure, 10 μM) [revertant colonies/plate] | Mutant frequency (sodium azide) ([3]; co-exposure, 10 μM) | NaN3 mutagenicity (revertant colonies/plate; mean ± SEM) ([3]; co-exposure, 20 μM) [revertant colonies/plate] | Mutant frequency (sodium azide) ([3]; co-exposure, 20 μM) | NaN3 mutagenicity (revertant colonies/plate; mean ± SEM) ([3]; pre-exposure, 10 μM) [revertant colonies/plate] | Mutant frequency (sodium azide) ([3]; pre-exposure, 10 μM) | NaN3 mutagenicity (revertant colonies/plate; mean ± SEM) ([3]; pre-exposure, 20 μM) [revertant colonies/plate] | Mutant frequency (sodium azide) ([3]; pre-exposure, 20 μM) | Antimutagenic potential against NaN3 ([3]; pre-exposure) | B[a]P mutagenicity (revertant colonies/plate; mean ± SEM) ([4]; co-exposure, 10 μM) [revertant colonies/plate] | B[a]P mutagenicity (revertant colonies/plate; mean ± SEM) ([4]; co-exposure, 20 μM) [revertant colonies/plate] | B[a]P mutagenicity (revertant colonies/plate; mean ± SEM) ([4]; pre-exposure, 10 μM) [revertant colonies/plate] | Mutant frequency (benzo[a]pyrene) ([4]; pre-exposure, 10 μM) | B[a]P mutagenicity (revertant colonies/plate; mean ± SEM) ([4]; pre-exposure, 20 μM) [revertant colonies/plate] | Mutant frequency (benzo[a]pyrene) ([4]; pre-exposure, 20 μM) | other results |
| --- | --- | --- | --- | --- | --- | --- | --- | --- | --- | --- | --- | --- | --- | --- | --- | --- | --- | --- | --- | --- | --- |
| Cl.N=C(N)c1ccc(-c2ccc(-c3ccco3)o2)cc1F [Compound 5b, 4-(2,2′-Bifuran-5-yl)-2-fluorobenzamidine hydrochloride salt] | 101.7±11.3 % of control | 62.0±5.5 ^a % of control | 36.7±2.8 ^a % of control | 68.7±4.0 | 65.0±4.9 | 26.0±2.0 | 0.50 | 21.7±2.5 | 0.43 | 126.7±11.2 | 2.45 | 40.3±6.5 | 0.79 | strong (40% or more reduction means strong antimutagenic activity) | 213.7±15.8 | 166.0±6.6 | 178.0±8.2 | 2.81 | 163.0±7.9 | 2.53 | Mutant frequency (benzo[a]pyrene) ([4]; co-exposure, 10 μM): 3.38; Mutant frequency (benzo[a]pyrene) ([4]; co-exposure, 20 μM): 2.58 |
| Cl.N=C(N)c1ccc(-c2ccc(-c3cccs3)o2)c(F)c1 [Compound 5c, 3-Fluoro-4-(5-(thiophen-2-yl)furan-2-yl)benzamidine hydrochloride salt] | 71.3±6.4 % of control | 58.7±4.2 ^a % of control | 28.7±3.0 ^a % of control | 70.0±5.9 | 66.0±3.5 | 25.7±1.8 | 0.48 | 24.0±3.0 | 0.47 | 102.0±7.2 | 1.91 | 33.3±8.7 | 0.65 | strong (40% or more reduction means strong antimutagenic activity) | 110.7±10.5 | 111.0±10.2 | 148.7±9.8 | 2.23 | 124.0±5.3 | 2.02 |  |
| Cl.N=C(N)c1ccc(-c2ccc(-c3cccs3)o2)cc1F [Compound 5d, 2-Fluoro-4-(5-(thiophen-2-yl)furan-2-yl)benzamidine hydrochloride salt] | 105.7±4.6 % of control | 65.3±3.9 ^a % of control | 49.3±3.8 ^a % of control | 65.0±7.0 | 67.7±6.0 | 43.3±6.8 | 0.76 | 20.0±1.0 | 0.40 | 65.0±5.0 | 1.14 | 44.3±4.5 | 0.88 |  | 109.7±8.3 | 101.0±6.0 | 261.0±8.5 | 4.19 | 216.7±14.3 | 3.28 |  |
| N=C(N)c1ccc(-c2ccc(-c3ccc(C(=N)N)o3)o2)cc1 [Compound I, 5′-(4-amidinophenyl)-2,2′-bifuran-5-carboxamidine] |  |  |  |  |  |  |  |  |  |  |  |  |  |  |  |  |  |  |  |  | Recognition of G-quadruplex DNA (G-quadruplex DNA): recognize G-quadruplex DNA |
